5HT1E ag: activates the human 5-HT1E serotonin receptor. 65,000 tested, 0.69% active. CHO 5-HT1E Ga15 NFAT-bla reporter, FRET; 0% DMSO wells, 100% control agonist wells. P28566. activation, % at 6 µM;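 active = activation above a set limit, the screen-wide mean activation plus 3 SD, cut at about 8.5% in these data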;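 note: 100% = positive control agonist at 1 µM giving full maximal response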
S1P3 ag: S1P3 (human) receptor agonism; 60,000 tested, 0.1% active; Q99500; S1P3 NFAT-BLA reporter cells, FRET ratio; relative to 1 µM S1P, basal subtracted; activation, % at 4.5 µM;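 active = activation above the screen-wide mean plus 3 SD, cut at about 4.5% in these data, passing the limit was not always enough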
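Measure – % activation relative to 1 µM S1P (100%), per plate · System – stable CHO line with human S1P3, Gα16, NFAT-BLA reporter · Timing – cells plated overnight, compound 4 h 37 °C, substrate 2 h RT · Technique – fluorescent BLA substrate, ex 405 nm, em 460/535 nm ratio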
5HT1a antag: blocks the human serotonin 5-HT1a receptor. P08908. inhibition, % at 10 µM. AID 612. CHO 5-HT1a Ga15 NFAT-bla reporter, antagonist mode. 62,000 tested, 0.68% active;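 active = inhibition above the mean of all tested compounds plus 3 SD, cut at about 43% in these data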;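 note: receptor stimulated by 5-CT agonist at 100 nM near EC80; beta-lactamase reporter measured by ratiometric fluorescence of a cleavable substrate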
Target sequence (P08908 whole entry, looked up): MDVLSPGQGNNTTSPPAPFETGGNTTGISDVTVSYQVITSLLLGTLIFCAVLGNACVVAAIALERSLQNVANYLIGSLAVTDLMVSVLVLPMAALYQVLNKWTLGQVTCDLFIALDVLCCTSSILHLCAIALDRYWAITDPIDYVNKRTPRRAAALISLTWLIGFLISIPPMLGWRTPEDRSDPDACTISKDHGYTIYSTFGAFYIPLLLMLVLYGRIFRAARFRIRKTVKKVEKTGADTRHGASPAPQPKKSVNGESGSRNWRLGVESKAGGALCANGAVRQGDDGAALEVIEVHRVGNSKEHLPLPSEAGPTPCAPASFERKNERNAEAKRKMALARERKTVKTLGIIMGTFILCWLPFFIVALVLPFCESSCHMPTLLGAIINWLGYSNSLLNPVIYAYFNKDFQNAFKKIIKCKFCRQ
S1P1 ag pot: S1P1 (human) agonism or agonism potentiation; P21453; S1P1 CRE-bla cells, forskolin, beta-lactamase FRET, potentiator mode; S1P1 agonist co-added at EC20, 2 nM; 100% = saturating reference agonist, 0% = basal; activation, % at 9.5 µM; 56,000 tested, 0.57% active;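 active = activation above a cutoff set at the mean activation of all tested compounds plus 3 SD, cut at about 54% in these data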;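 note: forskolin at 4 µM as EC80 and the EC20 agonist is SEW2871; 100% = SEW2871 at its EC100 plus forskolin at EC80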
5HT1E antag: antagonists of human 5-HT1E serotonin receptor | P28566 | CHO 5-HT1E Ga15 NFAT-bla reporter, FRET, antagonist | inhibition, % at 6 µM | 65,000 tested, 0.99% active;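 active = inhibition above a set limit, the mean inhibition across every tested compound plus 3 SD, cut at about 29% in these data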;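 note: signal is the 460 over 535 nm emission ratio of beta-lactamase substrate; 0% = agonist plus DMSO wells and 100% = wells without agonist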
5HT1a ag: activates the human 5-HT1a serotonin receptor | 65,000 tested, 0.56% active | activation, % at 10 µM | AID 567 | P08908 | CHO 5-HT1a Ga15 NFAT-bla reporter, FRET ratio; 0% basal, 100% maximal reference agonist;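 active = activation above the screen-wide mean activation plus 3 SD, cut at about 19% in these data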;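 note: 0% = DMSO wells and 100% = 5-CT at EC100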
An asterisk follows results filed as active; . = not tested or not shown. An excerpt weighted towards active compounds, which were near 3% of everything screened.

SMILES	5HT1E ag	S1P3 ag	5HT1a antag	S1P1 ag pot	5HT1E antag	5HT1a ag
COc1ccc(C2C(C(=O)Nc3ccccc3)=C(C)Nc3nc(CCCO)nn32)cc1 (centres undefined)	-2	-1	-6	2	6	-2
COc1ccccc1Oc1ccc2c(c1)C(=O)N(c1ccc(O)cc1)C2=O	1	-1	-1	112*	-3	-3
O=S(CCc1ccncc1)Cc1ccccc1 (centres undefined)	0	3	.	4	6	40*
Cc1ccc(CC2CC(=O)N(c3ccc(Cl)cn3)C2=O)cc1 (centres undefined)	0	0	-4	-16	-9	-2
Cc1cccc(N2CCN(CCNC(=O)c3cc4c(s3)CS(=O)(=O)C4)CC2)c1C	13*	.	42	.	-5	37*
COc1cccc(NC(=O)N2CCN(c3cccc(C)c3C)CC2)c1	30*	-1	0	8	-1	-2
CC1=C(C(=O)Nc2ccccc2)C(c2ccc(C)o2)n2c(s/c(=C\c3ccco3)c2=O)=N1 (centres undefined)	0	-1	28	7	42*	0
CCN(Cc1ccccc1)C(c1cccc(C#N)c1)c1nnnn1C(C)(C)C (centres undefined)	-1	-1	44*	15	7	1
Cn1c(NC(=O)c2ccc(Br)o2)cc(=O)n(C)c1=O	0	-1	-5	.	14	-1
Cc1cc(-c2cc(-c3ccc(Cl)cc3)nc(N)c2C#N)co1	7	8	.	-87	-27	41*
CCOC(=O)N1CCN(c2nc(C)c3c(n2)CC(C)CC3=O)CC1 (centres undefined)	-1	0	7	-4	1	0
O=S(=O)(CCSc1ccccn1)c1nc2ccccc2s1	0	-1	42	88*	8	-3
Cc1cc(-c2nnc3sc(C4CCCCC4)nn23)n[nH]1	-2	0	-15	-1	11	-2
N#Cc1nc(-c2ccco2)oc1NCCc1ccccc1	0	0	-13	-17	5	-1
O=C1CC(C(=O)Nc2ccc(C(=O)N3CCOCC3)cc2)C2(CCCCC2)O1 (centres undefined)	0	-1	-14	-28	-1	-1
Cn1c(SCC(=O)Nc2ccc(N3CCOCC3)c(Cl)c2)nnc1-c1ccccc1	-1	-1	-2	89*	-12	-1
N#CC1=C(N)N(c2ccc(Oc3ccccc3)cc2)C(=O)C1	0	2	-20	-1	-6	-1
CC1(C)CC(=O)C(C=Nc2ccccc2)=C(O)C1	-2	-1	19	-9	16	-4
COc1cc([C@@H]2c3cc4c(cc3[C@H](O)[C@H]3COC(=O)[C@H]23)OCO4)cc(OC)c1OC	0	-6	.	-22	73*	-3
FC(F)(F)c1cc(-c2cccs2)nc(N2CCOCC2)n1	-1	-1	13	-3	11	0
COC(=O)C1=C(C)NC(C)=C(C(=O)OC)C1c1ccccc1OCc1c(C)no[n+]1[O-]	0	1	15	-15	5	-3
O=C(Cn1c(NCCCO)nc2ccccc21)c1ccco1	-1	-1	2	3	13	2
CCOc1ccc(NC(=O)CCN2CCN(S(=O)(=O)c3cc(Cl)ccc3OC)CC2)cc1	-1	0	-10	-6	9	-1
CC(=O)c1c(C)[nH]c(C(=O)N2CCc3ccccc32)c1C	1	0	-2	-7	-4	0
Cc1ccc(Cl)cc1N1CCN(S(=O)(=O)c2ccc3c(c2)oc(=O)n3C)CC1	0	-1	6	-2	20	0
SMILES	5HT1E ag	S1P3 ag	5HT1a antag	S1P1 ag pot	5HT1E antag	5HT1a ag
COc1ccc(C(=O)Nc2ccc(Cl)cc2C(=O)NCc2ccco2)cc1OC	0	-2	5	-32	40*	-4
COc1ccccc1-c1cc(C(F)(F)F)nc(S(=O)(=O)CCCC(=O)N2CCOCC2)n1	5	0	26	-64	59*	8
COc1ccc(/C=C/C(O)=C2/C(=O)N(C)C3(C)CC2c2ccccc2O3)cc1 (centres undefined)	0	-1	46*	-5	20	-1
COC(=O)c1c(F)c(F)c(NCCO)c(F)c1F	2	-1	0	-20	-9	-1
Cc1cc(C)cc(N(CC(=O)NCc2cccnc2)S(C)(=O)=O)c1	17*	-2	-8	1	0	0
CCn1c(=S)sc2c(=O)n(-c3ccccc3)c(SCC(=O)NCc3ccco3)nc21	0	.	22	.	-2	-1
COc1cccc(CNCc2ccccn2)c1OC	11*	-1	-10	-13	2	-1
O=c1c2ccccc2nc(SCc2cn3ccsc3n2)n1-c1ccccc1	0	0	-1	-40	38*	1
O=C(c1cccc(S(=O)(=O)NCCOc2ccccc2)c1)N1CCN(c2ncccn2)CC1	1	-1	-22	-2	-3	-2
COc1ccc(C(=O)N2CCCC(c3nc(-c4ccc(OC)c(OC)c4)no3)C2)c(OC)c1 (centres undefined)	0	-1	-11	55	-4	20*
CC(C)C(c1nnnn1Cc1ccccc1)N(Cc1ccco1)Cc1cccs1 (centres undefined)	-1	-2	26	57	12	-2
CCCCC(=O)NC1(C(F)(F)F)C(=O)Nc2c1c(=O)n(C)c(=O)n2C (centres undefined)	0	1	-16	-7	-3	0
COc1ccc(S(=O)(=O)n2nc(OC(=O)c3ccccc3Br)cc2N)cc1	-1	0	18	40	-2	-3
O=C(CN(CCc1ccccc1)C(=O)CN1C(=O)COc2ccccc21)NCc1ccco1	0	-1	-2	-10	-3	-1
Cc1cnn(-c2nc(-c3cccs3)cc(C(F)(F)F)n2)c1	-1	-1	17	-10	29*	-4
COc1cccc(-c2cc(C(=O)N3CCN(C(c4ccccc4)c4ccccc4)CC3)no2)c1	3	-2	52*	8	-14	-1
CCN1CCN(c2nc(-c3cccnc3)nc3ccccc23)CC1	13*	0	-3	0	7	4
CC(C)Cc1nc2oc3c(NCC4CCCO4)ncnc3c2c2c1CCC2 (centres undefined)	1	-1	-18	-30	14	1
CC(C)(C)Nc1nc(SCc2ccccc2)nc(N2CCOCC2)n1	0	2	-6	-69	6	0
CSc1ncccc1C(=O)OCC(=O)Nc1cc(C(F)(F)F)ccc1N1CCOCC1	1	0	8	-4	17	3
CCCNC(=O)c1c(N)n(-c2cccc(OC)c2)c2nc3ccccc3nc12	8.7*	2	-26	-151	-11	42*

Compound activity: PubChem BioAssay, The Scripps Research Institute Molecular Screening Center
